Measured values from ChEMBL document CHEMBL4190374, “Structure-Function Evaluation of Imidazopyridine Derivatives Selective for δ-Subunit-Containing γ-Aminobutyric Acid Type A (GABAA) Receptors” (J Med Chem, 2018).
The source made the active and inactive calls. The calls are words filed in the database; no cut-off is given here.

Experiments:
[1] = molecular target: T1, Gamma-aminobutyric acid receptor subunit alpha-6/beta-3/delta (Rattus norvegicus) (UniProt P18506+P30191+P63079); test: Displacement of [3H]EBOB from rat GABA-A receptor alpha6beta3delta expressed in HEK293 cell membranes at 10 uM after 90 mins by liquid scintillation counting analysis relative to control
In short: (§1)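 Crude membranes from HEK 293 cells transiently Ca-phosphate-transfected with rat subunit cDNAs, harvested at 48 h. Membranes (150-200 µg protein) incubated with 3 nM [3H]EBOB in 50 mM Tris/citrate pH 7.3 plus 0.2 M NaCl. Compound up to 10 µM, final DMSO 0.1%, no GABA, 90 min at 21 °C. Bound radioligand collected by GF/C filtration and counted by scintillation.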

[2] = molecular target: T2, Gamma-aminobutyric acid receptor subunit alpha-6/beta-3 (Rattus norvegicus) (UniProt P30191+P63079); test: Displacement of [3H]EBOB from rat GABA-A receptor alpha6beta3 expressed in HEK293 cell membranes at 10 uM after 90 mins by liquid scintillation counting analysis relative to control; in short: as §1
[3] = molecular target: T3, Gamma-aminobutyric acid receptor subunit alpha-6/beta-3/gamma-2 (Rattus norvegicus) (UniProt P18508+P30191+P63079); test: Displacement of [3H]EBOB from rat GABA-A receptor alpha6beta3gamma2 expressed in HEK293 cell membranes at 10 uM after 90 mins by liquid scintillation counting analysis relative to control; in short: as §1
[4] = molecular target: Gamma-aminobutyric acid receptor subunit alpha-1/beta-3/delta (Rattus norvegicus, UniProt P18506+P62813+P63079); test: Modulation of rat […] GABA-A receptor alpha1beta3delta expressed in HEK293 cells in presence of GABA by patch-clamp assay; assay type: cell-based
Gamma-aminobutyric acid receptor subunit alpha-1/beta-3/delta, sequence (P18506 whole entry): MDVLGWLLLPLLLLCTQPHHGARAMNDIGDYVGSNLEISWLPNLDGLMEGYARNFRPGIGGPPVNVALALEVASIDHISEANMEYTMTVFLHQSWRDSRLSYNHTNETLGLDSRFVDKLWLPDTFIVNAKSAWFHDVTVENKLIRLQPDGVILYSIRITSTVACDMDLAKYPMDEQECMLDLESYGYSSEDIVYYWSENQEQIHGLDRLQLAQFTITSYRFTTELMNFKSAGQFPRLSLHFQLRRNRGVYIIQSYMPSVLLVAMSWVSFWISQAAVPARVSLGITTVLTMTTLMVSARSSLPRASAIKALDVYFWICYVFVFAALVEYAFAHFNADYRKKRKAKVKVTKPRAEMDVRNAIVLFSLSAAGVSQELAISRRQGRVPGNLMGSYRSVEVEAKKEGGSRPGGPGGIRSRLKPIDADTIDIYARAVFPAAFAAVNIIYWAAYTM
Gamma-aminobutyric acid receptor subunit alpha-1/beta-3/delta, sequence (P62813 whole entry): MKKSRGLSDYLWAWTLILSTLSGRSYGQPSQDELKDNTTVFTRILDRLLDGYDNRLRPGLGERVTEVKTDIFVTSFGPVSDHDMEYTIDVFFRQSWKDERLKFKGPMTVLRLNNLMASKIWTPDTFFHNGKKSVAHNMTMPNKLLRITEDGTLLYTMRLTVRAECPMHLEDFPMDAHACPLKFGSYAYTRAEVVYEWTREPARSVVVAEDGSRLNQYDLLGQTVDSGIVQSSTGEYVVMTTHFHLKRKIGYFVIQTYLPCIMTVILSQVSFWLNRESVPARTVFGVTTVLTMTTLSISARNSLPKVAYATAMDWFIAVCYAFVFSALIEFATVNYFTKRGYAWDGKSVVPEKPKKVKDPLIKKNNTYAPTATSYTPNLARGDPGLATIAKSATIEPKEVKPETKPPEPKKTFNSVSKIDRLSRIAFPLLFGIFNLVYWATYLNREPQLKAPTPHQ
Gamma-aminobutyric acid receptor subunit alpha-1/beta-3/delta, sequence (P63079 whole entry): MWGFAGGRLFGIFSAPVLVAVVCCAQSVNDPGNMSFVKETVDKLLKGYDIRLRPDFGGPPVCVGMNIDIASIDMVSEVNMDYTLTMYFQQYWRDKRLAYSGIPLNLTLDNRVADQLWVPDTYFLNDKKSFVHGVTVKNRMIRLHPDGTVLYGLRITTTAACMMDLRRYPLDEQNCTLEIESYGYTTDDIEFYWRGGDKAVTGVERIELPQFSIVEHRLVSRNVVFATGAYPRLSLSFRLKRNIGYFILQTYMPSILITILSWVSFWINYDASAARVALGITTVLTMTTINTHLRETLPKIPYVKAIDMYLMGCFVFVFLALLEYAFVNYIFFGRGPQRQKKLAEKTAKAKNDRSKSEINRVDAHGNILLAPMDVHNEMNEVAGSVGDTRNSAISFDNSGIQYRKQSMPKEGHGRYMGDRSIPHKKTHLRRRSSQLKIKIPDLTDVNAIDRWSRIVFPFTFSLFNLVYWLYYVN
In short: (§2)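 Rat GABA-A subunits were transiently co-transfected with eGFP into HEK293 cells on coverslips. Fluorescent cells were recorded by whole-cell patch clamp 48 h later; bath pH 7.4, KCl/KOH pipette pH 7.2. Compound was applied at increasing concentrations up to 10 µM with the receptor-specific GABA EC20. Peak currents were fitted logistically for EC50, Hill and % modulation, as mean ± S.E.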

[5] = molecular target: Gamma-aminobutyric acid receptor subunit alpha-4/beta-3/delta (Rattus norvegicus, UniProt P18506+P28471+P63079); test: Modulation of rat […] GABA-A receptor alpha4beta3delta expressed in HEK293 cells in presence of GABA by patch-clamp assay; assay type: cell-based; in short: as §2
Gamma-aminobutyric acid receptor subunit alpha-4/beta-3/delta, sequence (P18506 whole entry): as the sequence (P18506 whole entry) above
Gamma-aminobutyric acid receptor subunit alpha-4/beta-3/delta, sequence (P28471 whole entry): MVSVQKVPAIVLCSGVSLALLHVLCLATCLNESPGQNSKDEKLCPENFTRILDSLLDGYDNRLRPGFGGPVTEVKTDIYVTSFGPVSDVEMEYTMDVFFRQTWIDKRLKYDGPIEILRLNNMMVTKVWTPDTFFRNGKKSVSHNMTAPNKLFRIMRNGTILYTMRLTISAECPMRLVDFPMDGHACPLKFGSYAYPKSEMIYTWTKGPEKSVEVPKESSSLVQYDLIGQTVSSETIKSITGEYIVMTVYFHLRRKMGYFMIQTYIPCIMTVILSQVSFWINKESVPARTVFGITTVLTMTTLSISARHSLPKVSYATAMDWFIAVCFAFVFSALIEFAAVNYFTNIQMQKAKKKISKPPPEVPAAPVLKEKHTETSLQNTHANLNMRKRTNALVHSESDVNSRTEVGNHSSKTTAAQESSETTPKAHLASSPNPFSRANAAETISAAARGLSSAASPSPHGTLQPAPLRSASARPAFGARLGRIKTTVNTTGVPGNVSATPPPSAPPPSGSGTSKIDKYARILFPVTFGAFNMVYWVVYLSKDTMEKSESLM
Gamma-aminobutyric acid receptor subunit alpha-4/beta-3/delta, sequence (P63079 whole entry): as the sequence (P63079 whole entry) above

[6] = molecular target: Gamma-aminobutyric acid receptor subunit alpha-1/beta-3/delta (Rattus norvegicus) (UniProt P18506+P62813+P63079); test: Modulation of rat […] GABA-A receptor alpha1beta3delta expressed in HEK293 cells up to 10 uM in presence of GABA by patch-clamp assay relative to control; assay type: cell-based; in short: as §2
[7] = molecular target: Gamma-aminobutyric acid receptor subunit alpha-4/beta-3/delta (Rattus norvegicus) (UniProt P18506+P28471+P63079); test: Modulation of rat […] GABA-A receptor alpha4beta3delta expressed in HEK293 cells up to 10 uM in presence of GABA by patch-clamp assay relative to control; assay type: cell-based; in short: as §2
[8] = molecular target: T2, Gamma-aminobutyric acid receptor subunit alpha-6/beta-3 (Rattus norvegicus); test: Modulation of rat […] GABA-A receptor alpha6beta3 expressed in HEK293 cells up to 10 uM in presence of GABA by patch-clamp assay relative to control; assay type: cell-based; in short: as §2
[9] = molecular target: Gamma-aminobutyric acid receptor subunit alpha-4/beta-3/gamma-2 (Rattus norvegicus) (UniProt P18508+P28471+P63079); test: Modulation of rat eGFP-fused GABA-A receptor alpha4beta3gamma2 expressed in HEK293 cells at <=1 uM in presence of GABA by patch-clamp assay relative to control; assay type: cell-based
[10] = molecular target: T3, Gamma-aminobutyric acid receptor subunit alpha-6/beta-3/gamma-2 (Rattus norvegicus); test: Modulation of rat eGFP-fused GABA-A receptor alpha6beta3gamma2 expressed in HEK293 cells at <= 1 uM in presence of GABA by patch-clamp assay relative to control; assay type: cell-based
[11] = molecular target: Gamma-aminobutyric acid receptor subunit alpha-1/beta-3 (Rattus norvegicus) (UniProt P62813+P63079); test: Modulation of rat […] GABA-A receptor alpha1beta3 expressed in HEK293 cells at <= 10 uM in presence of GABA by patch-clamp assay relative to control; assay type: cell-based
In short: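 Whole-cell patch clamp on eGFP-co-transfected HEK 293 cells expressing rat subunits, recorded 48 h post-transfection. KCl/KOH-based pipette solution, pH 7.2. Rising compound concentrations up to 10 µM co-applied with the receptor-specific GABA EC20. Peak currents fitted to a logistic function giving EC50, Hill coefficient and % modulation, mean ± S.E. of n experiments.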

[12] = molecular target: Gamma-aminobutyric acid receptor subunit alpha-1/beta-3/gamma-2 (Rattus norvegicus) (UniProt P18508+P62813+P63079); test: Modulation of rat eGFP-fused GABA-A receptor alpha1beta3gamma2 expressed in HEK293 cells at <= 1 uM in presence of GABA by patch-clamp assay relative to control; assay type: cell-based
[13] = molecular target: Gamma-aminobutyric acid receptor subunit alpha-4/beta-3 (Rattus norvegicus) (UniProt P28471+P63079); test: Modulation of rat eGFP-fused GABA-A receptor alpha4beta3 expressed in HEK293 cells at <= 1 uM in presence of GABA by patch-clamp assay relative to control; assay type: cell-based
[14] = molecular target: Gamma-aminobutyric acid receptor subunit alpha-6/beta-3 (Rattus norvegicus, UniProt P30191+P63079); test: Displacement of [3H]EBOB from rat GABA-A receptor alpha6beta3 expressed in HEK293 cell membranes after 90 mins by liquid scintillation counting analysis; in short: as §1
Gamma-aminobutyric acid receptor subunit alpha-6/beta-3, sequence (P30191 whole entry): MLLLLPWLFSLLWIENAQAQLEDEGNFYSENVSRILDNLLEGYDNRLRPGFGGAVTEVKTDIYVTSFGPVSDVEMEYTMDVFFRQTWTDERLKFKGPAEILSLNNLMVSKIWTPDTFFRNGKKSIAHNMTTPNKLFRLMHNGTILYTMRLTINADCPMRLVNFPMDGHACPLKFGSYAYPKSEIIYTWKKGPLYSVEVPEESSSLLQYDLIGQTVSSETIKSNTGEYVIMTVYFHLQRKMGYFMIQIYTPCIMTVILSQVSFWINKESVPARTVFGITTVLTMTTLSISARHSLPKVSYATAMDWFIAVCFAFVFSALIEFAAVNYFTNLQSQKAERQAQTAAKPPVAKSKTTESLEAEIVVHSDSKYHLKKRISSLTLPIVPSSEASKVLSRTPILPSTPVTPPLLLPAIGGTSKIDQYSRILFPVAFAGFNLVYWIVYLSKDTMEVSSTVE
Gamma-aminobutyric acid receptor subunit alpha-6/beta-3, sequence (P63079 whole entry): as the sequence (P63079 whole entry) above

[15] = molecular target: Gamma-aminobutyric acid receptor subunit alpha-6/beta-3/gamma-2 (Rattus norvegicus, UniProt P18508+P30191+P63079); test: Displacement of [3H]EBOB from rat GABA-A receptor alpha6beta3gamma2 expressed in HEK293 cell membranes after 90 mins by liquid scintillation counting analysis; in short: as §1
Gamma-aminobutyric acid receptor subunit alpha-6/beta-3/gamma-2, sequence (P18508 whole entry): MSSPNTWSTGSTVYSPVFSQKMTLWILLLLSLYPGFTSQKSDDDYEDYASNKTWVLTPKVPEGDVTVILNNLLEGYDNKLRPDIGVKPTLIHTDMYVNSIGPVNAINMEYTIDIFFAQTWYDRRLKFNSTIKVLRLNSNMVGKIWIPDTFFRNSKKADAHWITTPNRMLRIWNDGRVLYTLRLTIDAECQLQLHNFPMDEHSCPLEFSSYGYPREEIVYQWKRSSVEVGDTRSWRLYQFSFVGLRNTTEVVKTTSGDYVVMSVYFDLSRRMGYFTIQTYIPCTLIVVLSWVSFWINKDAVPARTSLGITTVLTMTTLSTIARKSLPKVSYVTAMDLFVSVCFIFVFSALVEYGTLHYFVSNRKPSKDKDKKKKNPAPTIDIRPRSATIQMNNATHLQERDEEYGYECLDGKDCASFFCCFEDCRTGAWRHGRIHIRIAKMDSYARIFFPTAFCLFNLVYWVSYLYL
Gamma-aminobutyric acid receptor subunit alpha-6/beta-3/gamma-2, sequence (P30191 whole entry): as the sequence (P30191 whole entry) above
Gamma-aminobutyric acid receptor subunit alpha-6/beta-3/gamma-2, sequence (P63079 whole entry): as the sequence (P63079 whole entry) above

[16] = molecular target: Gamma-aminobutyric acid receptor subunit alpha-6/beta-3/delta (Rattus norvegicus, UniProt P18506+P30191+P63079); test: Displacement of [3H]EBOB from rat GABA-A receptor alpha6beta3delta expressed in HEK293 cell membranes after 90 mins by liquid scintillation counting analysis; in short: as §1
Gamma-aminobutyric acid receptor subunit alpha-6/beta-3/delta, sequence (P18506 whole entry): as the sequence (P18506 whole entry) above
Gamma-aminobutyric acid receptor subunit alpha-6/beta-3/delta, sequence (P30191 whole entry): as the sequence (P30191 whole entry) above
Gamma-aminobutyric acid receptor subunit alpha-6/beta-3/delta, sequence (P63079 whole entry): as the sequence (P63079 whole entry) above

[17] = molecular target: T2, Gamma-aminobutyric acid receptor subunit alpha-6/beta-3 (Rattus norvegicus); test: Displacement of [3H]EBOB from rat GABA-A receptor alpha6beta3 expressed in HEK293 cell membranes up to 10 uM after 90 mins by liquid scintillation counting analysis relative to control; in short: as §1
[18] = molecular target: T3, Gamma-aminobutyric acid receptor subunit alpha-6/beta-3/gamma-2 (Rattus norvegicus); test: Displacement of [3H]EBOB from rat GABA-A receptor alpha6beta3gamma2 expressed in HEK293 cell membranes up to 10 uM after 90 mins by liquid scintillation counting analysis relative to control; in short: as §1
[19] = molecular target: T1, Gamma-aminobutyric acid receptor subunit alpha-6/beta-3/delta (Rattus norvegicus); test: Displacement of [3H]EBOB from rat GABA-A receptor alpha6beta3delta expressed in HEK293 cell membranes up to 10 uM after 90 mins by liquid scintillation counting analysis relative to control; in short: as §1

Imax [1] [%]	IC50 [14] [µM]	IC50 [15] [µM]	IC50 [16] [µM]	Imax [17] [%]	Imax [18] [%]	Imax [19] [%]	SMILES	other results
54	–	–	–	–	–	–	O=C(Nc1c(-c2cccs2)nc2ccccn12)c1ccc(OCc2ccccc2)cc1	inhibition [2]: inactive; inhibition [3]: inactive
20	–	–	–	–	–	–	O=C(Nc1c(-c2cccs2)nc2ccccn12)c1ccc(Cl)cc1	EC50 [4]: 0.86 µM; EC50 [5]: 0.97 µM; Activity [6]: 213%; Activity [7]: 231%; Activity [8]: 588%; Activity [9]: inactive; Activity [10]: inactive; Activity [11]: inactive; Activity [12]: inactive; Activity [13]: inactive
–	3.06	3.39	1.2	91	103	87	O=C(Nc1c(-c2cccs2)nc2c(Br)cc(Br)cn12)c1ccc(F)cc1	–
–	2.5	5.51	0.86	46	24	71	CCCCOc1ccc(C(=O)Nc2c(-c3cccs3)nc3c(Br)cc(Br)cn23)cc1	–
